Measured values from PubChem BioAssay AID638 (SRMLSC, 2007).
The campaign covered roughly 1,300 compounds. About 65 (5%) were called active.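 How the source made its calls: active means growth inhibition reaching a set limit at one or more tested doses; inactive means the rest.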 These entries were drawn from the full list. Potency and affinity values are given separately.

Assay: wild-type E. coli BW25113 antibacterial activity – OD615, dose response (AID 638)
Details: at 100 µM (top of the series) unless noted
How it was run: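 Material – E. coli BW25113 wild type · Medium – Kanamycin-supplemented LB broth · Doses – compound dilution series for dose-response · Incubation – 20 h compound exposure, 37 °C · Technique – optical density (absorbance) at 615 nm · Read-out basis – IC50 from 4-parameter logistic, bounds fixed 0–100% · Control set – chloramphenicol at 30 µM final as inhibition control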

Growth inhibition, active:
O=C1OC(c2ccc(O)cc2)(c2ccc(O)cc2)c2ccccc21 24.6%

Growth inhibition, inactive:
COc1ccc2nc(SCC(=O)N(C)C3CCCCC3)c(C#N)cc2c1 -2.36%
CCOC(=O)Cc1c(C)nc2c(-c3cccc(Br)c3)c[nH]n2c1=O 7.94%
Cc1ccc(OCc2nc(C#N)c(N3CCN(Cc4ccccc4)CC3)o2)cc1 -9.19%
CCCN(CCC)C(=O)CSc1nc2ccccc2c(=O)n1C1CCCC1 -6.85%
CCCCn1c(NC(=O)c2ccccc2)c(C#N)c2nc3ccccc3nc21 -8.7%
O=C(C1CC1)N1CCc2cc(S(=O)(=O)NCCC3=CCCCC3)ccc21 9.41%
O=C(Nc1ccc2nc(-c3cccs3)[nH]c2c1)c1ccco1 15%
CCOC(=O)c1cnc(-n2nc(C)cc2C)nc1NC1CCCCC1 -4.22%
COc1ccc(OC)c(S(=O)(=O)N2CCN(c3c(C)cccc3C)CC2)c1 -10%
c1ccc(-c2nc(N3CCCCCC3)c3ccccc3n2)nc1 17.1% [at 50 µM]
CCOC(=O)C1CCCN(c2ncnc3c2cnn3-c2ccc(Cl)cc2)C1 (stereo not drawn) -11.7%
O=C(CN(Cc1ccc2c(c1)OCO2)C(=O)CSc1nc2ccccc2o1)NC1CCCCC1 -6.97%
Cc1cc(N2CCC(C)CC2)nc(-n2nc(C)cc2C)n1 -4.79%
O=c1[nH]c(=O)n(C2CCCCCC2)c(O)c1C=NCc1ccc(F)cc1 -0.14%
Cc1onc(-c2ccccc2)c1C(=O)Nc1nnc(COc2ccc(Cl)cc2)s1 -9.06%
CCCOC(=O)c1ccc(Oc2cn[nH]c2-c2ccc(OCC)cc2O)cc1 8.01%
COc1cc(-c2nc(Cc3ccccc3Cl)no2)cc(OC)c1OC 8.5%
C=CCOC(=O)C(C#N)c1nc2ccccc2nc1N1CCCC1 (stereo not drawn) -1.85%
COc1ccc(-c2cc3nc4c(c(N5CCC6(CC5)OCCO6)n3n2)CCCC4)cc1 0.64%
O=C1c2ccccc2C(O)(Cc2ccccc2)N1C1CCCCC1 (stereo not drawn) -0.01%
CC(C)Cn1c(=O)c(C(=O)Nc2cnccn2)c(O)c2ccccc21 16.1%
CCn1cc(C(=O)O)c(=O)c2cnc(N3CCN(C(=O)Nc4ccccc4)CC3)nc21 5.93%
CCCOc1ccc2oc(=O)c3c(c2c1)CCCN3C(=O)CN1CCc2ccccc2C1 0.92%
Cc1ccccc1S(=O)(=O)Cc1ccc(C(=O)N2CCN(c3cccc(C)c3C)CC2)o1 7.63%
O=c1n(Cc2ccccc2)c2cc(Cl)cnc2n1Cc1ccccc1 6.2%
COC(=O)c1c(NC(=O)Cc2cccs2)sc2c1CCCC2 2.67%
Cc1ccc(Cl)cc1N1CCN(C(=O)c2ccc(NS(=O)(=O)c3c(C)noc3C)cc2)CC1 -7.75%
COc1ccc(C2CC(c3ccccc3)n3nc(NC(=O)c4cccs4)nc3N2)cc1 (stereo not drawn) 3.83%
CCn1c(=O)c(C(=O)Nn2c(C)nc3ccccc3c2=O)c(O)c2ccccc21 2.63%
c1csc(-c2noc(COc3ccc4c(c3)CCCC4)n2)c1 14.2%
Cc1ccc(O)c(C(=O)CC(=O)c2cccc(F)c2)c1 11.9%
CCOC(=O)c1cc2sccc2n1Cc1ccc(C#N)cc1 -10.3%
Cc1cccc(C)c1NC(=O)C(c1cccs1)N(Cc1ccco1)C(=O)Cn1nnc2ccccc21 (stereo not drawn) -8.04%
O=C(CS(=O)(=O)c1ccccc1)Nc1nc(-c2ccccc2)cs1 7.34%
Cc1ccc(NC(=O)N2CCC(c3nc4c(nnn4Cc4cccc(Cl)c4)c(=O)[nH]3)CC2)cc1 -0.39%
Cc1ccc(C)n1-n1cnc2sc(-c3ccccc3)cc2c1=O -14.3%
Cc1nc2c(C(=O)NCc3ccc4c(c3)OCO4)c[nH]n2c(=O)c1Cc1ccccc1F 0.77%
CCOc1ccc(NS(=O)(=O)c2ccc(SC)cc2)cc1 11.9%
CCOC(=O)C1=C(C)NC(SCC(=O)Nc2cc(C)on2)=C(C#N)C1c1cccs1 (stereo not drawn) 3.97%
O=C1CC(c2ccco2)CC2=C1C1c3ccccc3C(=O)N1c1ccccc1N2 (stereo not drawn) -3.27%
C(=C\c1ccccc1)/CN1CCN(c2ncnc3c2oc2ccccc23)CC1 -1.65%
Cn1c(=O)n(CCCOc2ccc(Br)cc2)c2ccccc21 9.45%
Cn1c(=O)c2c(nc(N3CCCCCC3)n2Cc2cccc3ccccc23)n(C)c1=O -1.26%
O=C(Cn1c2c(c(-c3ccccc3)cc1=O)CCCC2)N1CCCCCC1 3.36%
CCCc1nc(SCC(=O)N2CCC(Cc3ccccc3)CC2)c2c(=O)n(C)c(=O)n(C)c2n1 -7.24%
O=C(c1cccc(COc2ccc(Cl)cc2Cl)c1)N1CCN(c2ccccn2)CC1 -14.7%
COc1ccc(C2c3sc(=O)[nH]c3SC3C4CCC(C4)C23)cc1 (stereo not drawn) 0.8%
CC(OC(=O)c1ccccc1NCc1ccco1)C(=O)Nc1ncc(Cl)cc1Cl (stereo not drawn) 11.2%
CCn1c(C(=O)N2CCC(Cc3ccccc3)CC2)cc2sccc21 -18.6%
CCCCCCOC(=O)C(C#N)c1nc2ccccc2nc1N1CCN(C)CC1 (stereo not drawn) 12.3%
COc1ccccc1N1CCN(C(=O)COc2ccc(C)cc2Br)CC1 12.1%
Cc1cc(-c2ccco2)c(C#N)c2nc3ccccc3n12 -4.65%
Cc1ccc(-n2c(=O)[nH]cc(C(=O)Nc3ccc4c(c3)OCCO4)c2=O)cc1C -5.27%
Cc1onc(-c2c(F)cccc2Cl)c1C(=O)Nc1nc2c(s1)CCCC2 -5.05%
N=c1c2c(-c3ccccc3)c(-c3ccccc3)n(Cc3ccco3)c2ncn1Cc1ccco1 8.39%
CCOC(=O)N1CCN(C(=O)COc2ccc(S(=O)(=O)Nc3ccc(OCC)cc3)cc2)CC1 3.01%
CCn1c2ccccc2c2cc(NC(=O)c3ccco3)ccc21 -3.49%
